Source: PubChem BioAssay
Shown is part of a subset that was picked to be rich in hits.
T cruzi growth-1: blocks T. cruzi growth in NIH3T3 culture. inhibition, % at 8.34 µM. T. cruzi beta-gal in NIH3T3, GalScreen luminescence, 90 h. AID 624255. hit rate 5.9% among 77,000;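 active means mean inhibition above about 93%, with at least 55% of replicates each passing it, limit read from the data, passing the limit was not always enough; inconclusive means only one of those two conditions holds; inactive means neither condition holds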
KDM4C inh: blocks human GASC-1 (KDM4C) demethylase activity; Q9H3R0; GST-KDM4C 2-372, H3K9me3 peptide, LANCE TR-FRET; inhibition, % at 12.5 µM; hit rate 0.15% among 96,000; AID 720574;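 active means mean replicate inhibition above about 25%, with at least 55% of replicates also reaching it, limit read from the data, passing the limit was not always enough; inconclusive means only one of those two conditions met; inactive means neither condition met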
Target sequence (Q9H3R0 2-372 limits assumed): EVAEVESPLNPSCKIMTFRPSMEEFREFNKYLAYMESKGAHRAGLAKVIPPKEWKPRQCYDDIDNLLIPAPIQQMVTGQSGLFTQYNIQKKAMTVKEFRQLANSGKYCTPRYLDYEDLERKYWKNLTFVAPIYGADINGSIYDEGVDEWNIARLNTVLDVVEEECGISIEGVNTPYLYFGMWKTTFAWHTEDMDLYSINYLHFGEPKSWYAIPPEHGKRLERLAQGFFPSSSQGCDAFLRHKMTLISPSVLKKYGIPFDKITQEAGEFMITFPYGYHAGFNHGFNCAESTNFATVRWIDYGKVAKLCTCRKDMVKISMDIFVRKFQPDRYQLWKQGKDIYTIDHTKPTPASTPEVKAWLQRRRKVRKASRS
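Test system: N-terminal GST-fused human GASC-1 (KDM4C) fragment, residues 2-372; quantity: GASC-1 enzyme at 10 nM final in reaction; dosing: single dose; schedule: 30 min demethylation and 1 h detection at room temperature; signal: LANCE TR-FRET, excitation 340 nm, emissions 618 and 671 nm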
IDH1 mut inh: blocks human IDH1 R132H reductase activity | hit rate 0.18% among 70,000 | O75874 | inhibition, % at 10 µM | diaphorase/resazurin fluorescence, 60 min; in the data active means inhibition above about 34%; inconclusive means no clear call, values can overlap the other calls; inactive means below about 11%
Target sequence (O75874 whole entry R132H): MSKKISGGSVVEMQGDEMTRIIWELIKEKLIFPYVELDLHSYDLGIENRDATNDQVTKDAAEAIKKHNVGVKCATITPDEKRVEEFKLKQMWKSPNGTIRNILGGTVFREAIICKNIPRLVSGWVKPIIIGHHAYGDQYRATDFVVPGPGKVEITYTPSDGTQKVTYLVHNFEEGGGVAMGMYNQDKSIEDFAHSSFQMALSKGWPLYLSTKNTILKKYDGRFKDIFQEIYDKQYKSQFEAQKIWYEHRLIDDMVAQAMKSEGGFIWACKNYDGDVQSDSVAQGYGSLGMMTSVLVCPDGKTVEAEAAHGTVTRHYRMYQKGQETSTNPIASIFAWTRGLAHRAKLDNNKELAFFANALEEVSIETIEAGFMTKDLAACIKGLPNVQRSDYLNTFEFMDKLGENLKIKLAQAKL
T cruzi growth-2: inhibitors of T. cruzi proliferation; inhibition, % at 8.35 µM; shares compounds with T cruzi growth-1; AID 651739; T. cruzi beta-gal in NIH3T3, GalScreen luminescence, 90 h; hit rate 72% among 5,600;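 active means mean replicate inhibition above about 95% and at least 55% of replicates individually reaching it, limit read from the data; inconclusive means only one of the two criteria is met; inactive means neither criterion is met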
T cruzi growth-3: blocks T. cruzi growth in NIH3T3 host cells | shares compounds with T cruzi growth-1 | T. cruzi beta-gal in NIH3T3, GalScreen luminescence, 90 h | inhibition, % at 2.09 µM | hit rate 21% among 5,600;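 active means mean inhibition above about 95%, with at least 55% of replicates also reaching it, limit read from the data; inconclusive means meets just one of the two conditions; inactive means meets neither condition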
NIH3T3 tox: NIH/3T3 (mouse) viability loss. shares compounds with T cruzi growth-1. NIH/3T3 viability, CellTiter-Glo ATP luminescence, 90 h. cytotoxicity (signal decrease), % at 8.35 µM. hit rate 14% among 5,600. AID 651742;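 active means mean signal decrease across replicates above about 35% based on untreated-well scatter, with enough replicates individually passing, limit read from the data; inconclusive means no rule stated though some were filed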
3T3 cytotox 2: cytotoxicity in mouse NIH/3T3 fibroblasts; shares compounds with T cruzi growth-1; NIH/3T3 viability, CellTiter-Glo ATP luminescence, 90 h; inhibition, % at 24.9 µM; hit rate 56% among 5,600;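 active means mean loss of cell viability signal at or above a set limit, and enough replicates individually reaching it; inconclusive means meets only the mean limit or only the replicate share; inactive means meets neither condition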
Hits are given with their value; - = inactive; ? = inconclusive; . = no result shown.

SMILES | T cruzi growth-1 | KDM4C inh | IDH1 mut inh | T cruzi growth-2 | T cruzi growth-3 | NIH3T3 tox | 3T3 cytotox 2
C[C@@H]1CN([C@H](C)CO)C(=O)CCCn2nncc2CO[C@H]1CN(C)Cc1ccc(-c2ccccc2)cc1 | - | - | . | . | . | . | .
CCn1c(SCC(=O)Nc2ccccc2OC)nnc1-c1ccncc1 | . | . | - | . | . | . | .
C[C@H](CO)N1C[C@H](C)[C@H](CN(C)S(=O)(=O)c2cccs2)Oc2c(NC(=O)Nc3ccc(C(F)(F)F)cc3)cccc2C1=O | 103 | - | - | - | - | 56 | 105
COC(=O)N(C)C[C@H]1OCc2cn(nn2)CCCC(=O)N([C@@H](C)CO)C[C@H]1C | ? | - | - | - | - | - | ?
O=C(CCCN1C(=O)c2ccccc2C1=O)Nc1cccc(Cl)c1Cl | . | . | - | . | . | . | .
CC(C)(C)c1ccc(S(=O)(=O)N2CCN(c3ccc([N+](=O)[O-])c(NCc4cccnc4)c3)CC2)cc1 | . | . | - | . | . | . | .
COc1cccc(NC(=O)CCc2nc(-c3ccc(OC)c(OC)c3)no2)c1 | . | . | - | . | . | . | .
CCN(CC(=O)Nc1cccc([N+](=O)[O-])c1)S(=O)(=O)c1ccc(F)cc1 | . | . | - | . | . | . | .
C[C@H](CO)N1C[C@H](C)[C@H](CN(C)Cc2ccc(-c3ccccc3)cc2)Oc2c(NC(=O)c3ccncc3)cccc2C1=O | 99 | - | - | 105 | ? | 56 | 47
COC(=O)c1cccc(NC(=O)CN(c2ccc(F)c(Cl)c2)S(C)(=O)=O)c1C | . | . | - | . | . | . | .
Cn1cnc(S(=O)(=O)N2CC[C@H]3[C@H](CO)Nc4ccc(-c5ccccc5)cc4[C@H]32)c1 | 101.4 | - | . | 102.9 | - | - | -
CN1[C@H](C(=O)NC2CCCCC2)[C@@H](CO)[C@@H]2Cn3c(ccc(-c4cccc(F)c4)c3=O)[C@@H]21 | ? | - | . | - | - | - | -
COC(=O)[C@@H]1OC(=O)C2OC23[C@@]1(C)CCC1[C@]2(C)C(C[C@@H](O)[C@]13C)C(C)(C)[C@H](OC(C)=O)C[C@@H]2OC(C)=O (stereo not given in full) | . | . | - | . | . | . | .
CCn1c(SCC(=O)Nc2ccc(Cl)cc2Cl)nnc1-c1ccc(Cl)c(Cl)c1 | . | . | - | . | . | . | .
Cc1noc(C)c1S(=O)(=O)Nc1ccc2c(c1)C(=O)N([C@@H](C)CO)C[C@@H](C)[C@@H](CN(C)C(=O)Nc1ccc(C(F)(F)F)cc1)OCCCC[C@@H](C)O2 | ? | - | . | 96 | 102 | - | ?
COc1ccc(CNC(=O)C2CCCCC2C(=O)O)cc1 (stereo not given) | . | . | - | . | . | . | .
COc1cc(C(=O)Oc2ccccc2NC2=NS(=O)(=O)c3ccccc32)cc(OC)c1OC | . | . | - | . | . | . | .
O=C(C[C@@H]1C[C@@H]2c3cc(NS(=O)(=O)c4ccc(F)cc4)ccc3O[C@@H]2[C@@H](CO)O1)NCc1ccc(-c2ccccc2)cc1 | 102.1 | . | - | - | - | 39.1 | 45.1
CCS(=O)(=O)N1CCCCN2[C@H](CO)[C@@H](c3ccc(-c4ccccc4F)cc3)[C@@H]2C1 | ? | - | . | 103 | - | - | -
CN1[C@@H]2c3ccc(-c4ccncc4)c(=O)n3C[C@@H]2[C@@H](CO)[C@@H]1C(=O)NC1Cc2ccccc2C1 | - | - | . | . | . | . | .
CC(C)CC#Cc1cnc2c(c1)C(=O)N([C@@H](C)CO)C[C@@H](C)[C@H](CN(C)C(=O)C1CCCCC1)O2 | ? | - | - | ? | - | - | 81
CN(C)CCCOc1ccc(/C=N/NC(=O)CCCCC(=O)NO)cc1 | . | . | - | . | . | . | .
COc1cccc(-c2nn(C)c3sc(C(=O)N4CCCCCC4)cc23)c1 | . | . | - | . | . | . | .
C[C@H](CO)N1C[C@H](C)[C@H](CN(C)Cc2ccc3c(c2)OCO3)OCCCC[C@H](C)Oc2ccc(N(C)C)cc2C1=O | - | - | . | . | . | . | .
C[C@H](CO)N1C[C@H](C)[C@@H](CN(C)Cc2ccc(C(=O)Nc3ccccc3N)cc2)OCc2cnnn2CCCC1=O | 110 | - | . | 106 | - | - | ?
SMILES | T cruzi growth-1 | KDM4C inh | IDH1 mut inh | T cruzi growth-2 | T cruzi growth-3 | NIH3T3 tox | 3T3 cytotox 2
C[C@@H]1CN([C@@H](C)CO)C(=O)c2cc(NC(=O)Nc3ccc(F)cc3)ccc2O[C@@H](C)CCCCO[C@H]1CN(C)C | - | - | - | . | . | . | .
CCCNC(=O)N(C)C[C@H]1Oc2cc(C#Cc3cccc(F)c3)ccc2S(=O)(=O)N([C@H](C)CO)C[C@@H]1C | 114 | - | - | - | - | - | 60
Cc1ccc(/C=N/NC(=O)CCCCCCC(=O)Nc2ccccc2O)o1 | . | . | - | . | . | . | .
COc1ccc(-c2ccc([C@@H]3[C@H](CO)N4CCCCN(C(=O)c5ccc6c(c5)OCO6)C[C@@H]34)cc2)cc1 | 108 | - | . | ? | - | - | 104
Cn1c(SCC(=O)Nc2ccc(Br)c(Cl)c2)nnc1-c1ccccc1F | . | . | - | . | . | . | .
Cc1ccc2ccc(C(Nc3ccccn3)c3ccc(C(C)C)cc3)c(O)c2n1 (stereo not given) | . | . | - | . | . | . | .
CCOc1ccc(C(C)C)cc1S(=O)(=O)n1c(C)nc2ccccc21 | . | . | - | . | . | . | .
N#C[C@@H]1[C@@H](c2ccc(C#Cc3cccc(F)c3)cc2)[C@H](CO)N1C(=O)C1CCC1 | 99 | - | . | 104 | 105 | - | -
O=C1/C(=C/c2cn[nH]c2-c2ccc(F)cc2)CS/C1=C\c1cn[nH]c1-c1ccc(F)cc1 | . | . | - | . | . | . | .
Cc1ccc(S(=O)(=O)N(C)C[C@H]2OCCCC[C@H](C)Oc3ccc(NS(=O)(=O)c4ccc(Cl)cc4)cc3C(=O)N([C@@H](C)CO)C[C@@H]2C)cc1 | 93.2 | - | - | 108.6 | 106.6 | - | -
Cc1cnnc(/N=C(\N)Nc2ccc(S(=O)(=O)Nc3nc(C)ccc3C)cc2)n1 | . | . | - | . | . | . | .
C[C@H](CO)N1C[C@H](C)[C@@H](CN(C)C)Oc2cc(C#Cc3ccccn3)ccc2S1(=O)=O | . | - | - | . | . | . | .
Cc1[nH]c2ccccc2c1C(=O)CSc1ncnc2sc(C)c(C)c12 | . | . | - | . | . | . | .
C[C@@H]1CCCCO[C@@H](CN(C)Cc2ccc3c(c2)OCO3)[C@@H](C)CN([C@@H](C)CO)C(=O)c2cc(NC(=O)NC3CCCCC3)ccc2O1 | . | - | . | . | . | . | .
COCC#Cc1cnc2c(c1)C(=O)N([C@H](C)CO)C[C@H](C)[C@H](CN(C)C(=O)C1CC1)O2 | - | - | . | . | . | . | .
CCc1csc(N2[C@@H](C#N)[C@@H](c3ccc(-c4ccc(F)cc4)cc3)[C@@H]2CO)n1 | 97.6 | - | . | 97.8 | - | 48.6 | 83.1
O=C(c1ccc2c(c1)OCO2)N1CCCCN2[C@@H](CO)[C@@H](c3ccc(-c4ccccc4)cc3)[C@@H]2C1 | 104 | - | . | 100 | - | ? | 102
